Data from ChEMBL document CHEMBL5653631, “A Potent and Selective ULK1 Inhibitor Suppresses Autophagy and Sensitizes Cancer Cells to Nutrient Stress” (iScience, 2018).

Experiments:
[1] = biological target: Vascular endothelial growth factor receptor 2 (Homo sapiens) (UniProt P35968); experiment: Inhibition of human recombinant KDR at 40 nM related to control ULK1
[2] = biological target: Mitogen-activated protein kinase 10 (Homo sapiens) (UniProt P53779); experiment: Inhibition of human recombinant JNK3 at 40 nM related to control ULK1
[3] = biological target: PAS domain-containing serine/threonine-protein kinase (Homo sapiens) (UniProt Q96RG2); experiment: Inhibition of human recombinant PASK at 40 nM in presence of ATP by radiometric assay relative to control
[4] = biological target: RAF proto-oncogene serine/threonine-protein kinase (Homo sapiens) (UniProt P04049); experiment: Inhibition of human recombinant RAF1 at 15 nM in presence of ATP by radiometric assay relative to control
[5] = biological target: Tyrosine-protein kinase Fgr (Homo sapiens) (UniProt P09769); experiment: Inhibition of human recombinant FGR at 15 nM related to control ULK1
[6] = biological target: Protein-tyrosine kinase 6 (Homo sapiens) (UniProt Q13882); experiment: Inhibition of human recombinant BRK at 15 nM in presence of ATP by radiometric assay relative to control
Procedure, shortened: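 Part of a radiometric in vitro activity panel of 327 recombinant human kinases. Each kinase was tested in duplicate at one inhibitor concentration. Activity remaining was expressed as a percentage of the vehicle control, and percent inhibition was taken as 100 minus that value.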

[7] = biological target: Protein kinase C theta type (Homo sapiens) (UniProt Q04759); experiment: Inhibition of human recombinant PKCt at 15 nM related to control ULK1
[8] = biological target: T1, MAPK/MAK/MRK overlapping kinase (Homo sapiens) (UniProt Q9UQ07); experiment: Inhibition of human recombinant MOK at 500 nM in presence of ATP by radiometric assay relative to control
T1 sequence (whole entry): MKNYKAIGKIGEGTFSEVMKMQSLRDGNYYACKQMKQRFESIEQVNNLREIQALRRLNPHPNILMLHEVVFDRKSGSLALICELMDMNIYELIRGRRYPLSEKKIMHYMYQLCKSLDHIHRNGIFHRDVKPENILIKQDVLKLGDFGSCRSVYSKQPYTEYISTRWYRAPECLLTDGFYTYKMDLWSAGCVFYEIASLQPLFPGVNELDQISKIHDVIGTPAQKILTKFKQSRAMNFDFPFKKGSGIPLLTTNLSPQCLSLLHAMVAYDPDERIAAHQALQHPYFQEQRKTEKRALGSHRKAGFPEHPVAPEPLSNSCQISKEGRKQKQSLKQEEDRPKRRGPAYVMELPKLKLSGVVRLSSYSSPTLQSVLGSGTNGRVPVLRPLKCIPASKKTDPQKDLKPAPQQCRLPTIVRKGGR

[9] = biological target: T2, Serine/threonine-protein kinase TAO1 (Homo sapiens) (UniProt Q7L7X3); experiment: Inhibition of human recombinant TAO1 at 500 nM in presence of ATP by radiometric assay relative to control
T2 sequence (whole entry): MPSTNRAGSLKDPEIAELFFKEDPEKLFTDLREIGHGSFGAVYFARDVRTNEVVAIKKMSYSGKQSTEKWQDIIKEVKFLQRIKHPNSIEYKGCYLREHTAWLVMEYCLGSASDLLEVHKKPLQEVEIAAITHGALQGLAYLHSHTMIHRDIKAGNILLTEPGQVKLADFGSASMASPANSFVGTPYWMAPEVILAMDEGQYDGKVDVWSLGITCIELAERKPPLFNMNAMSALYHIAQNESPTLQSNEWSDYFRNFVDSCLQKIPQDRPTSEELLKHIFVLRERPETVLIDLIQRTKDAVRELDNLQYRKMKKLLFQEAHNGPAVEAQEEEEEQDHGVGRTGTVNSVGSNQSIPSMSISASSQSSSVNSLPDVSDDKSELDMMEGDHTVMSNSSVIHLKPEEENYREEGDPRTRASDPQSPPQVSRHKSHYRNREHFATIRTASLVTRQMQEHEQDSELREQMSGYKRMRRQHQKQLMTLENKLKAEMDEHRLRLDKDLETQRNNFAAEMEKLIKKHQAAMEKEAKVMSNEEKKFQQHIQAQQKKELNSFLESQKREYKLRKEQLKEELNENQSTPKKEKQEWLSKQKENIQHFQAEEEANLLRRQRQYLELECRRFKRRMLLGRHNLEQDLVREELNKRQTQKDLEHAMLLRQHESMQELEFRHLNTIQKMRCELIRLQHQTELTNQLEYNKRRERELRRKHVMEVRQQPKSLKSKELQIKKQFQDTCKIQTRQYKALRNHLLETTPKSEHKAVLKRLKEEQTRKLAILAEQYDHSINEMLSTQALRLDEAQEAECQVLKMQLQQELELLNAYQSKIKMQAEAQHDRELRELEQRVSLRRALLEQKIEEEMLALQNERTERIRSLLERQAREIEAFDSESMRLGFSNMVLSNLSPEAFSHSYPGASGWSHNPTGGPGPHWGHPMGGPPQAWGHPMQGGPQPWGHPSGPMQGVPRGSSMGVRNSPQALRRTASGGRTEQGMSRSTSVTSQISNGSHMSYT

[10] = biological target: T3, Serine/threonine-protein kinase Nek11 (Homo sapiens) (UniProt Q8NG66); experiment: Inhibition of human recombinant NEK11 at 500 nM in presence of ATP by radiometric assay relative to control
T3 sequence (whole entry): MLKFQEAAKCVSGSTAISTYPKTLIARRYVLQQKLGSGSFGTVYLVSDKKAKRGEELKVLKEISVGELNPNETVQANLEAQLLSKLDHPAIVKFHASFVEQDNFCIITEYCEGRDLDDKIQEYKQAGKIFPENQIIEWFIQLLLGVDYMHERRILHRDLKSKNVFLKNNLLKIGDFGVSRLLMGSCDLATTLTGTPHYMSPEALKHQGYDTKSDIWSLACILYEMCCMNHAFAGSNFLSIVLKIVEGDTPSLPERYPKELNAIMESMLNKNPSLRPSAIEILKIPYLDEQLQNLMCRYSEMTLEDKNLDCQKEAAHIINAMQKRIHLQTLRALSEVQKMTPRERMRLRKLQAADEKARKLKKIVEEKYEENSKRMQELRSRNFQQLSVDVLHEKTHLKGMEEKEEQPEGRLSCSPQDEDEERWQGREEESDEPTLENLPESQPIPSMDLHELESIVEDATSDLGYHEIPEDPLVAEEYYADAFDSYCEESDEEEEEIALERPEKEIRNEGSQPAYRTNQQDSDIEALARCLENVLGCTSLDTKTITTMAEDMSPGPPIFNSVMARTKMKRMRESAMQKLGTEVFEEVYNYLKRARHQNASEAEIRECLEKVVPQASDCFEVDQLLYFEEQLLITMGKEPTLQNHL

[11] = biological target: Receptor tyrosine-protein kinase erbB-4 (Homo sapiens) (UniProt Q15303); experiment: Inhibition of human recombinant ErbB4 at 500 nM in presence of ATP by radiometric assay relative to control

PAS domain-containing serine/threonine-protein kinase (Homo sapiens), sequence (Q96RG2 whole entry, the tested form may be a part): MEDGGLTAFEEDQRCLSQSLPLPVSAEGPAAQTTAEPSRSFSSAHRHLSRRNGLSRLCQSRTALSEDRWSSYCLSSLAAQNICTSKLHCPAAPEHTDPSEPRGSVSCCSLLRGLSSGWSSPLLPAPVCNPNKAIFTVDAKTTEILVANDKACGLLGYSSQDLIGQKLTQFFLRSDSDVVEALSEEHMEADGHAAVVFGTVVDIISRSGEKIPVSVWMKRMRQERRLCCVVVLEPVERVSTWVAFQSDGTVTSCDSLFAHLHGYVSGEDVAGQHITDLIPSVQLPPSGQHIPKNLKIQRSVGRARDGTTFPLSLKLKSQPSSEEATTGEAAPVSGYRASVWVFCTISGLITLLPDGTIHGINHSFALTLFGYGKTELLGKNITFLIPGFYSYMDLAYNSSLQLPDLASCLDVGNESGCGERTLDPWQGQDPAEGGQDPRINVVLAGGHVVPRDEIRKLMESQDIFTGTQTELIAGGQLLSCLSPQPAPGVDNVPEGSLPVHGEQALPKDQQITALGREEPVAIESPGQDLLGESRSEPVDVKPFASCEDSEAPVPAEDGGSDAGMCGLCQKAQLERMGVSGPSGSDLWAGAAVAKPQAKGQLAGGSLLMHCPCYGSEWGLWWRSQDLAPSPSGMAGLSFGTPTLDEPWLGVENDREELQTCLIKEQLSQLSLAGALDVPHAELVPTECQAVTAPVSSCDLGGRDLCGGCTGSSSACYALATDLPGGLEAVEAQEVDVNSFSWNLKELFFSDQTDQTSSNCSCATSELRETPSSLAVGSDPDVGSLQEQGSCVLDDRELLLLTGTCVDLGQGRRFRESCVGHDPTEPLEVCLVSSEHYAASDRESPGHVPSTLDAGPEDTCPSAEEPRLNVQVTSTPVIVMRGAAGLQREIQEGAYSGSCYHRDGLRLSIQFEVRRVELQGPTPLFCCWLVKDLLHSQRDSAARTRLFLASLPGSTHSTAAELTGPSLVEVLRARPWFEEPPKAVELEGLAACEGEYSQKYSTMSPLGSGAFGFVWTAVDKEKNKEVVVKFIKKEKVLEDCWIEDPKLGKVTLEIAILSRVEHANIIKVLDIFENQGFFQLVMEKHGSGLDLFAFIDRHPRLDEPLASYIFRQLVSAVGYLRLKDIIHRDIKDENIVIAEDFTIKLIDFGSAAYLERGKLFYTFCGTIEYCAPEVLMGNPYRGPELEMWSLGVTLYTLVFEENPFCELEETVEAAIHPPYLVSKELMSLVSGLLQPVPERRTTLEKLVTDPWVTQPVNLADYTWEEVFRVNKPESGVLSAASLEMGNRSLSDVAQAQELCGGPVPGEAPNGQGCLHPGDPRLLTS
Vascular endothelial growth factor receptor 2 (Homo sapiens), sequence (P35968 whole entry): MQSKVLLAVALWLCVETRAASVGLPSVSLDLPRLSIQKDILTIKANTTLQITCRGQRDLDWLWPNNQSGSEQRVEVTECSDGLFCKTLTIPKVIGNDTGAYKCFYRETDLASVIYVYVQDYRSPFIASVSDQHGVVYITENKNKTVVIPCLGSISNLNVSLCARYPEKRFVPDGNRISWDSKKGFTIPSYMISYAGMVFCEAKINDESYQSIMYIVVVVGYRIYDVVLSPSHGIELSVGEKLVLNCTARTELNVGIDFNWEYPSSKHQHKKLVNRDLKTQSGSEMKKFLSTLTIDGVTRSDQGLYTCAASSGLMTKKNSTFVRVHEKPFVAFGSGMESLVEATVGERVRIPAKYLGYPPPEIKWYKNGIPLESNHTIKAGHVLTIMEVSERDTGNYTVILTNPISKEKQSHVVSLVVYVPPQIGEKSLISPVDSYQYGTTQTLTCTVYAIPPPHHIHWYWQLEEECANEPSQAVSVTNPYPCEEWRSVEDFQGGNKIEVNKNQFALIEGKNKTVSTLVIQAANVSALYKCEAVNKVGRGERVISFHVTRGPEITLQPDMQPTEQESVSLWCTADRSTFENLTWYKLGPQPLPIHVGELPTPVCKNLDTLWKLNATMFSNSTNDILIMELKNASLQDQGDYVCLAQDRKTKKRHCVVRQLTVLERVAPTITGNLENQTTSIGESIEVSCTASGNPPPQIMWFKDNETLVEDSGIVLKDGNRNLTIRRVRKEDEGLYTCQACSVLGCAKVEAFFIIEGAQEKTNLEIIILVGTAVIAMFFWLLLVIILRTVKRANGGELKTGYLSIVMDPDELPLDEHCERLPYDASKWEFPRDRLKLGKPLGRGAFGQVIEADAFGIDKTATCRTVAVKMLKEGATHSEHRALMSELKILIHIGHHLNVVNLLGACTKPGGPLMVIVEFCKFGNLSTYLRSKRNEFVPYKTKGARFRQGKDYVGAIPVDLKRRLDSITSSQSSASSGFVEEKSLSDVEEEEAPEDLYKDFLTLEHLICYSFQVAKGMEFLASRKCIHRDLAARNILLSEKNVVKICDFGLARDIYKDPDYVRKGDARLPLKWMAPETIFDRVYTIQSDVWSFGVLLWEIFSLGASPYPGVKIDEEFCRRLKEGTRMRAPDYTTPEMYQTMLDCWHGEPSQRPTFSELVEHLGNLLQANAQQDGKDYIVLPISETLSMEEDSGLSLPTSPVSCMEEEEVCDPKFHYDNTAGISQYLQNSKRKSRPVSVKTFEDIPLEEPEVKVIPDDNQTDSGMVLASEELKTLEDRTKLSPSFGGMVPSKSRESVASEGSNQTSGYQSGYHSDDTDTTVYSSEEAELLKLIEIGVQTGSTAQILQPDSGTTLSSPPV
Tyrosine-protein kinase Fgr (Homo sapiens), sequence (P09769 2-529 limits assumed): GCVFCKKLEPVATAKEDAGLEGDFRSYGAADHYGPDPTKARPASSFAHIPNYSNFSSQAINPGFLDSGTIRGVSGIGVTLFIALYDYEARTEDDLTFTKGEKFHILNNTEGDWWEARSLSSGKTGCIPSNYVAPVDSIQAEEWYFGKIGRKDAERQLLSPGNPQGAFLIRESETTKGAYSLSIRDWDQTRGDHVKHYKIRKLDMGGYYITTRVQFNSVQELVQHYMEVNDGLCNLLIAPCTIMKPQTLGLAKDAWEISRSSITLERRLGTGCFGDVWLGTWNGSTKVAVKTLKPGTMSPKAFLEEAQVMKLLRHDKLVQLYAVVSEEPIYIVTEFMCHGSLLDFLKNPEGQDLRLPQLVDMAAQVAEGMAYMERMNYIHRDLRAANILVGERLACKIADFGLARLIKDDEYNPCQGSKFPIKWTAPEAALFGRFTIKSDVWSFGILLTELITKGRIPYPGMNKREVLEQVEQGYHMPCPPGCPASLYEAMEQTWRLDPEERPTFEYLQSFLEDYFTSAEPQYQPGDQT
RAF proto-oncogene serine/threonine-protein kinase (Homo sapiens), sequence (P04049 whole entry): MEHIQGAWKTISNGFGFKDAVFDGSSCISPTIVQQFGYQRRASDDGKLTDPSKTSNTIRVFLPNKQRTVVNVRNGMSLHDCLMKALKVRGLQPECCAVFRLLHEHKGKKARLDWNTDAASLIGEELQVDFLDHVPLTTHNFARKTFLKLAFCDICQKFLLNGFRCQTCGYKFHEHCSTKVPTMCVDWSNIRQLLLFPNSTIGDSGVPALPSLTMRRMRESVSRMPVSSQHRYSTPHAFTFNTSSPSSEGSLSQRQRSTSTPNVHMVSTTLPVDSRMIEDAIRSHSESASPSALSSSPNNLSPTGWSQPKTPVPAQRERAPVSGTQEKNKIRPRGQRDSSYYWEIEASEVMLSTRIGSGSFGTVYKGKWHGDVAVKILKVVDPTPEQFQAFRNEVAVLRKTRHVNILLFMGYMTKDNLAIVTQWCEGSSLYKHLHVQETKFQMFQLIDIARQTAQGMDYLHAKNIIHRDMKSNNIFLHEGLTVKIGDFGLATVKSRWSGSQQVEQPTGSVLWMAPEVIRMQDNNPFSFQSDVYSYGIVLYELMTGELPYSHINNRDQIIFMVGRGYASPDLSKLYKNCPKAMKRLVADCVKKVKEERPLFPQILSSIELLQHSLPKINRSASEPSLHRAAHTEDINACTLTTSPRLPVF
Protein kinase C theta type (Homo sapiens), sequence (Q04759 whole entry, looked up): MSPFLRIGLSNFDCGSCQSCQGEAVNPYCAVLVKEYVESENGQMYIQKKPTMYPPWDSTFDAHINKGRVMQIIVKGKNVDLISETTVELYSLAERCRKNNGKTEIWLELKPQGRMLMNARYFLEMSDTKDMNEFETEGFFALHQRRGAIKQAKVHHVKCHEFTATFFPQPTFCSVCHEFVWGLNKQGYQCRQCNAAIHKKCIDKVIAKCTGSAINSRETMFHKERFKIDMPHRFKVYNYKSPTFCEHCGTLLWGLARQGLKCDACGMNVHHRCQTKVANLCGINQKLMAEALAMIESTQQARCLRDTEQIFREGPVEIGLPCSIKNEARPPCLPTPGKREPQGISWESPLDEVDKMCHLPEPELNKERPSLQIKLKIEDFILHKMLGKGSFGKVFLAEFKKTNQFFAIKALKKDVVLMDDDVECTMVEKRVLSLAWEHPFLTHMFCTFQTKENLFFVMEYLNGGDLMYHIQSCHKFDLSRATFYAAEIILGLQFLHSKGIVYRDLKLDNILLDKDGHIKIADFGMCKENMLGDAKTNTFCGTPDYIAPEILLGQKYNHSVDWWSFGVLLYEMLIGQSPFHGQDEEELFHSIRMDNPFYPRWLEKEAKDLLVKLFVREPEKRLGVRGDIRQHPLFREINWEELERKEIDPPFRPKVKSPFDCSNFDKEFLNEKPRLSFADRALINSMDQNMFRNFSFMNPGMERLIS
Mitogen-activated protein kinase 10 (Homo sapiens), sequence (P53779 whole entry, the tested form may be a part): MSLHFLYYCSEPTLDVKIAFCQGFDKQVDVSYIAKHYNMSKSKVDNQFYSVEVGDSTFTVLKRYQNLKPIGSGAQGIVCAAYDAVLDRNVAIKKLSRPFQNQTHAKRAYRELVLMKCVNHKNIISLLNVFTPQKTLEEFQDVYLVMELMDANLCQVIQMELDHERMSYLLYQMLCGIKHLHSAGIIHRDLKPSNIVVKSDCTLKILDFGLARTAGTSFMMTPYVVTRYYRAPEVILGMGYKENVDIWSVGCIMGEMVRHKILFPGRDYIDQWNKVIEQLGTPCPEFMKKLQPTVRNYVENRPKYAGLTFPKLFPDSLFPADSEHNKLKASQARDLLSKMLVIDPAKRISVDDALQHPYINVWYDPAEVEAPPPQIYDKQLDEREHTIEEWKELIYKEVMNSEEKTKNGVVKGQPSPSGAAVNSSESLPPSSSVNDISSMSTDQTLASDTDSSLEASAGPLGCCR

Q: With `O=C(N[C@@H](C1CC1)C(F)(F)F)c1cc(-c2cnn3cc(-c4ccc(F)cc4)cnc23)cs1` as the compound, how does the fold change (FC) [1] read?
A: The fold change (FC) was 0.07.

Q: What about the fold change (FC) [2] of the same compound?
A: Its fold change (FC) is 0.

Q: What about the inhibition [3] of the same compound?
A: The inhibition was 12%.

Q: For `CC(C)[C@H](NC(=O)c1cc(-c2cnn3cc(-c4ccc(OCCN5CCCCC5)cc4)cnc23)cs1)C(F)(F)F`, which inhibition [4] is on record?
A: The inhibition was 8%.

Q: And the fold change (FC) [5]?
A: The fold change (FC) was 0.49.

Q: And the inhibition [6]?
A: Its inhibition is 8%.

Q: And the fold change (FC) [7]?
A: The fold change (FC) was 0.

Q: Which inhibition [8] does the source give for `CNC(=O)c1ccccc1Oc1nc(Nc2cc(OC)c(OC)c(OC)c2)ncc1Br` here?
A: Its inhibition is 2%.

Q: What about the inhibition [9] of the same compound?
A: The inhibition was 6%.

Q: And the inhibition [10]?
A: The inhibition was 8%.

Q: What about the inhibition [11] of the same compound?
A: The inhibition was 0%.
